A1 inh: caspase 3/7 activation in MEF A1-2A-BIM cells, primary screen, A1 inhibitor project, cell-based, luminescence, HTS. Caspase-Glo 3/7 luminescence, 3 h; percent of clofoctol response, vehicle zero. caspase activation, % (test concentration not listed). actives 0.066% (n = 330,000). AID 2462, 2010;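 active = over half of replicate activation scores above 10%, or exactly half above 10 with the replicate mean above 10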
MC4R antagonist: MC4R antagonists of cAMP signaling, primary screen, cell-based, TR-FRET, antagonist arm of biased-ligand search | Melanocortin receptor 4 (Homo sapiens), P32245 | MC4R-expressing cells, MTII-stimulated cAMP, LANCE TR-FRET | inhibition, % at 6.5 µM | actives 0.48% (n = 360,000) | AID 540295, 2011;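 active = inhibition above its plate's cutoff, the mean of tested wells on that plate plus 3 SD, cut at about 29% in these data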;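 note: 0% = Melanotan II alone and 100% = Melanotan II plus saturating MCL0020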
Target sequence (P32245 whole entry, looked up): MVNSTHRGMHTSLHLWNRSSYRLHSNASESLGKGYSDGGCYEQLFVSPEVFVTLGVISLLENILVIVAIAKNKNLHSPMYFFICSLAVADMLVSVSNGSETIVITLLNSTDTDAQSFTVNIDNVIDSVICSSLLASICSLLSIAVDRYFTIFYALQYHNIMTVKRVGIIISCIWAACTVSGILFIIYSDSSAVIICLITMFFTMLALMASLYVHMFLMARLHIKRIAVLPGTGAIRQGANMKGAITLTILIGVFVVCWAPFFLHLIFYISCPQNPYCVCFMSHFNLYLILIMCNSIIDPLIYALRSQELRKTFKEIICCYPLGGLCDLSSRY
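System: U2OS-MC4R stable cell line; Technique: Eu-cAMP/anti-cAMP TR-FRET, emission 671 nm; Repeats: single well per compound; Also added: Melanotan II; Dosing: one concentration, 6.5 µM nominal; Schedule: 30-min compound, 1-h challenge, 1-h detection, room temperature.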
MC4R ag barr: MC4R agonists recruiting beta-arrestin, primary screen, cell-based, luminescence, agonist arm of biased-ligand search | AID 540308, 2011 | U2OS MC4R beta-arrestin complementation; percent of melanotan II response, DMSO zero | actives 0.98% (n = 360,000) | Melanocortin receptor 4 (Homo sapiens), P32245 | activation, % at 8.9 µM;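 active = activation above a per-plate cutoff, the mean activation of sample wells on that plate plus 3 SD, cut at about 8% in these data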
UPR CHOP act: activators of apoptotic CHOP UPR arm, primary screen, cell-based, CHO-CHOP luciferase reporter, luminescence, uHTS. UPR activation; percent of tunicamycin response over DMSO baseline. activation, % at 10 µM. actives 0.34% (n = 330,000);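 active = at 10 µM dose, activation of 40% or more, normalized to positive control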;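 note: 100% = tunicamycin at 10 µg/mL and 0% = DMSO alone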
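Material: CHO-CHOP cells, stable luciferase reporter of PERK-eIF2a-CHOP signalling; quantity: 500 reporter cells seeded per well; buffer or medium: F12 medium containing 10% fetal bovine serum; compound: one dose, 10 µM in 0.5% DMSO; incubation: 6 h compound treatment, 37 °C; measured by: Steady-Glo luciferase luminescence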
UPR XBP1 act: activators of adaptive XBP1 UPR arm, primary screen, cell-based, CHO-XBP1 luciferase reporter, luminescence, uHTS; IRE1-XBP1 UPR activation; percent of tunicamycin response, DMSO as zero; activation, % at 20 µM; actives 0.33% (n = 330,000);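 active = versus positive control, 20 µM dose yields 30% or more activation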;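 note: 100% = tunicamycin at 10 µg/mL and 0% = DMSO only wells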
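Assay system: CHO-XBP1 luciferase reporter cells; Schedule: 6 h treatment, 37 °C; Detection: glow luminescence from Steady-Glo reagent; Benchmarks: high control tunicamycin 10 µg/mL final, low control DMSO vehicle only.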
* hit, by the source's call; ? = inconclusive; nt = not tested or not shown; ! = not confirmed by another sample. Shown are actives, neighbours in structure and some others; about 2% of the full set was active somewhere.

SMILES	A1 inh	MC4R antagonist	MC4R ag barr	UPR CHOP act	UPR XBP1 act
Cc1nc2ccccc2cc1OCc1ccccc1	0	-2	8.5*	6	7
CCC(=O)NC(=S)Nc1ccc(NC(=O)COc2ccc(Cl)cc2Cl)cc1	1	1	18*	1	14
Cc1ccc(S(=O)(=O)N2CC3(O)CN(C(=O)OC(C)C)N(C(=O)OC(C)C)CC3(OC(=O)NC3CCCC3)C2)cc1 (centres undefined)	nt	4	3	nt	nt
Cc1cc(C)c2sc(N(CCN(C)C)C(=O)CCS(=O)(=O)c3ccccc3)nc2c1	0	2	9.2*	4	-1
O=c1[nH]c(SCc2ccccc2Cl)nc2c1cnn2-c1ccccc1	1	-9	9.3*	0	7
CCOC(=O)C1(C)CCN1C(=O)c1cncc(Br)c1 (centres undefined)	nt	3	-1	nt	nt
COc1cc(OC)cc(C(=O)Oc2ccc(/C=N/Nc3nc4ccccc4s3)cc2OC)c1	-2	2	-2	3	3
COc1ccc(-c2csc3nc[nH]c(=O)c23)cc1	2	-1	-2	-3	0
COc1ccc(/C=N\n2nnc3ccccc32)cc1	-17	10	9.0*	-8	-6
COc1cccc(C2CC(c3ccc(Cl)cc3Cl)Nc3nc(N)nn32)c1 (centres undefined)	0	11	9.2*	1	0
O=C(CSc1ccccc1)Nc1nc2ccccc2[nH]1	0	0	2	5	-1
CCCc1cc(=O)[nH]c(SCC(=O)c2cc(C)n(CC(F)(F)F)c2C)n1	1	-60	0	-1	0
O=C(NCCc1cccs1)Nc1ccc2nc([C@@H]3O[C@H](CO)[C@@H](O)[C@H]3O)[nH]c2c1	nt	18	0	nt	nt
CSc1ccc(C2C(C(=O)c3ccco3)=C(O)C(=O)N2c2nnc(SC)s2)cc1 (centres undefined)	0	33*	-2	1	-3
COc1ccc(OC2(C)CCN(Cc3ccc(-c4ccccc4)o3)C2)cc1 (centres undefined)	nt	0	3	nt	nt
CCCn1c(SCC(=O)Nc2ccc(S(=O)(=O)N3CCOCC3)cc2)n[nH]c1=O	nt	8	-2	nt	nt
CC1=Nc2ccc(C)cc2/C1=C/c1c(N)n2oc(C)cc2nc1=O	1	12	9.2*!	1	6
Cc1ccc(NC(=O)c2ccc(CSc3nnc(C)s3)cc2)cc1	-1	0	-1	3	-4
N/C(Cc1ccc(Cl)cc1)=N\OC(=O)c1ccc2ccccc2c1	?	23	9.2*	2	3
CC(C)Sc1snnc1-c1ccccc1	1	-5	8.9*	0	-1
O=C(CNc1ccccc1OC(F)F)N1CCc2ccccc21	0	-1	8.3*	5	-2
CN(C)CCn1c2ccccc2c2nc3ccc([N+](=O)[O-])cc3cc21	-1	-7	8.3*	0	8
CC(C)CNC(=O)COC(=O)c1c2c(nc3ccccc13)/C(=C/c1cccs1)CC2	-1	17	9.5*	nt	nt
O=c1[nH]c(/C=C/c2ccccc2F)nc2ccccc12	-12	-22	2	1	-1
O=C(Nc1ccc(Cl)cc1)N1CCC(c2nc(-c3ccccc3Cl)no2)CC1	1	21	9.0*	0	-3
Cn1nc(C(C)(C)C)cc1C(=O)N1CCCC(c2cc(C(=O)NCc3ccccc3)no2)C1 (centres undefined)	nt	6	1	nt	nt
COc1ccc(C(=O)CNc2ccccc2CO)cc1	-11	10	-1	2	2
CCc1nc2ccc(C(=O)NCc3ccc(OC)cc3)cn2c1N(C)CCC(C)C	nt	18	6	nt	nt

Bioassay records: PubChem BioAssay, several laboratories
